# Data reported in ChEMBL document CHEMBL3864121, “Development of ebsulfur analogues as potent antibacterials against methicillin-resistant Staphylococcus aureus” (Bioorg Med Chem, 2016).
# System: Staphylococcus aureus
# Assay: Antibacterial activity against methicillin-resistant Staphylococcus aureus S17 measured after overnight incubation by broth double-dilution method
# Type: functional
# Conditions: not given
# Summary of the method: (§1)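 MIC by broth double-dilution in liquid Mueller-Hinton medium. Values are reported in µg/mL.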
row,Compound,MIC
1,CC(C)CCn1c(=O)c2ccccc2[s+]1[O-] (stereo not given),> 125 µg/mL
2,CC(C)CCn1sc2ccccc2c1=O,3.9 µg/mL

# System: Staphylococcus aureus
# Assay: Antibacterial activity against methicillin-resistant Staphylococcus aureus NRS77 measured after overnight incubation by broth double-dilution method
# Type: functional
# Conditions: not given
# Summary of the method: as §1
row,Compound,MIC
1,CC(C)CCn1c(=O)c2ccccc2[s+]1[O-] (stereo not given),> 125 µg/mL
2,CC(C)CCn1sc2ccccc2c1=O,3.9 µg/mL

# System: Staphylococcus aureus
# Assay: Antibacterial activity against methicillin-resistant Staphylococcus aureus C16 measured after overnight incubation by broth double-dilution method
# Type: functional
# Conditions: not given
# Summary of the method: as §1
row,Compound,MIC
1,CC(C)CCn1c(=O)c2ccccc2[s+]1[O-] (stereo not given),> 125 µg/mL
2,CC(C)CCn1sc2ccccc2c1=O,7.8 µg/mL

# System: Staphylococcus aureus
# Assay: Antibacterial activity against methicillin-resistant Staphylococcus aureus C2 measured after overnight incubation by broth double-dilution method
# Type: functional
# Conditions: not given
# Summary of the method: as §1
row,Compound,MIC
1,CC(C)CCn1c(=O)c2ccccc2[s+]1[O-] (stereo not given),> 125 µg/mL
2,CC(C)CCn1sc2ccccc2c1=O,3.9 µg/mL

# System: Staphylococcus aureus
# Assay: Antibacterial activity against methicillin-resistant Staphylococcus aureus G6 measured after overnight incubation by broth double-dilution method
# Type: functional
# Conditions: not given
# Summary of the method: as §1
row,Compound,MIC
1,CC(C)CCn1c(=O)c2ccccc2[s+]1[O-] (stereo not given),> 125 µg/mL
2,CC(C)CCn1sc2ccccc2c1=O,3.9 µg/mL

# System: Enterococcus
# Assay: Antibacterial activity against Vancomycin-resistant Enterococcus measured after overnight incubation by broth double-dilution method
# Type: functional
# Conditions: not given
# Summary of the method: as §1
row,Compound,MIC
1,CC(C)CCn1c(=O)c2ccccc2[s+]1[O-] (stereo not given),> 125 µg/mL
2,CC(C)CCn1sc2ccccc2c1=O,2 µg/mL

# System: Mycolicibacterium smegmatis
# Assay: Antibacterial activity against Mycobacterium smegmatis MC2-155 measured after overnight incubation by broth double-dilution method
# Type: functional
# Conditions: str. MC2 155
# Summary of the method: as §1
row,Compound,MIC
1,CC(C)CCn1c(=O)c2ccccc2[s+]1[O-] (stereo not given),> 125 µg/mL
2,CC(C)CCn1sc2ccccc2c1=O,3.9 µg/mL

# System: Staphylococcus aureus
# Assay: Antibacterial activity against methicillin-sensitive Staphylococcus aureus ATCC 6538 measured after overnight incubation by broth double-dilution method
# Type: functional
# Conditions: not given
# Summary of the method: as §1
row,Compound,MIC
1,CC(C)CCn1c(=O)c2ccccc2[s+]1[O-] (stereo not given),> 125 µg/mL
2,CC(C)CCn1sc2ccccc2c1=O,3.9 µg/mL

# System: Staphylococcus aureus
# Assay: Antibacterial activity against methicillin-resistant Staphylococcus aureus G1 measured after overnight incubation by broth double-dilution method
# Type: functional
# Conditions: not given
# Summary of the method: as §1
row,Compound,MIC
1,CC(C)CCn1c(=O)c2ccccc2[s+]1[O-] (stereo not given),> 125 µg/mL
2,CC(C)CCn1sc2ccccc2c1=O,2 µg/mL

# System: Staphylococcus aureus
# Assay: Antibacterial activity against methicillin-resistant Staphylococcus aureus G12 measured after overnight incubation by broth double-dilution method
# Type: functional
# Conditions: not given
# Summary of the method: as §1
row,Compound,MIC
1,CC(C)CCn1c(=O)c2ccccc2[s+]1[O-] (stereo not given),> 125 µg/mL
2,CC(C)CCn1sc2ccccc2c1=O,3.9 µg/mL

# System: Staphylococcus aureus
# Assay: Antibacterial activity against methicillin-resistant Staphylococcus aureus USA300 measured after overnight incubation by broth double-dilution method
# Type: functional
# Conditions: not given
# Summary of the method: as §1
row,Compound,MIC
1,CC(C)CCn1c(=O)c2ccccc2[s+]1[O-] (stereo not given),> 125 µg/mL
2,CC(C)CCn1sc2ccccc2c1=O,7.8 µg/mL

# System: Staphylococcus aureus
# Assay: Antibacterial activity against methicillin-resistant Staphylococcus aureus BRS3 measured after overnight incubation by broth double-dilution method
# Type: functional
# Conditions: not given
# Summary of the method: as §1
row,Compound,MIC
1,CC(C)CCn1c(=O)c2ccccc2[s+]1[O-] (stereo not given),> 125 µg/mL
2,CC(C)CCn1sc2ccccc2c1=O,3.9 µg/mL

# System: Staphylococcus aureus
# Assay: Antibacterial activity against methicillin-resistant Staphylococcus aureus C1 measured after overnight incubation by broth double-dilution method
# Type: functional
# Conditions: not given
# Summary of the method: as §1
row,Compound,MIC
1,CC(C)CCn1c(=O)c2ccccc2[s+]1[O-] (stereo not given),> 125 µg/mL
2,CC(C)CCn1sc2ccccc2c1=O,3.9 µg/mL

# System: Staphylococcus aureus
# Assay: Antibacterial activity against methicillin-sensitive Staphylococcus aureus ATCC 25923 measured after overnight incubation by broth double-dilution method
# Type: functional
# Conditions: not given
# Summary of the method: as §1
row,Compound,MIC
1,CC(C)CCn1c(=O)c2ccccc2[s+]1[O-] (stereo not given),> 125 µg/mL
2,CC(C)CCn1sc2ccccc2c1=O,> 125 µg/mL

# System: Staphylococcus aureus
# Assay: Antibacterial activity against methicillin-resistant Staphylococcus aureus S22 measured after overnight incubation by broth double-dilution method
# Type: functional
# Conditions: not given
# Summary of the method: as §1
row,Compound,MIC
1,CC(C)CCn1c(=O)c2ccccc2[s+]1[O-] (stereo not given),> 125 µg/mL
2,CC(C)CCn1sc2ccccc2c1=O,7.8 µg/mL

# System: Staphylococcus epidermidis
# Assay: Antibacterial activity against Staphylococcus epidermidis ATCC 35984 measured after overnight incubation by broth double-dilution method
# Type: functional
# Conditions: RP62A
# Summary of the method: (§2)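 MIC by broth double-dilution in Mueller-Hinton medium. Re-testing at the time-kill inoculum used 1×10^6 CFU/mL.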
row,Compound,MIC
1,CC(C)CCn1c(=O)c2ccccc2[s+]1[O-] (stereo not given),> 125 µg/mL
2,CC(C)CCn1sc2ccccc2c1=O,3.9 µg/mL

# System: Enterococcus faecalis
# Assay: Antibacterial activity against Enterococcus faecalis ATCC 29212 measured after overnight incubation by broth double-dilution method
# Type: functional
# Conditions: not given
# Summary of the method: as §2
row,Compound,MIC
1,CC(C)CCn1c(=O)c2ccccc2[s+]1[O-] (stereo not given),> 125 µg/mL
2,CC(C)CCn1sc2ccccc2c1=O,7.8 µg/mL

# System: Staphylococcus aureus
# Assay: Antibacterial activity against methicillin-resistant Staphylococcus aureus C19 measured after overnight incubation by broth double-dilution method
# Type: functional
# Conditions: not given
# Summary of the method: as §1
row,Compound,MIC
1,CC(C)CCn1c(=O)c2ccccc2[s+]1[O-] (stereo not given),> 125 µg/mL
2,CC(C)CCn1sc2ccccc2c1=O,3.9 µg/mL

# System: Staphylococcus aureus
# Assay: Antibacterial activity against methicillin-resistant Staphylococcus aureus USA600 measured after overnight incubation by broth double-dilution method
# Type: functional
# Conditions: not given
# Summary of the method: as §1
row,Compound,MIC
1,CC(C)CCn1c(=O)c2ccccc2[s+]1[O-] (stereo not given),> 125 µg/mL
2,CC(C)CCn1sc2ccccc2c1=O,7.8 µg/mL

# System: Staphylococcus aureus
# Assay: Antibacterial activity against methicillin-resistant Staphylococcus aureus C7 measured after overnight incubation by broth double-dilution method
# Type: functional
# Conditions: not given
# Summary of the method: as §1
row,Compound,MIC
1,CC(C)CCn1c(=O)c2ccccc2[s+]1[O-] (stereo not given),> 125 µg/mL
2,CC(C)CCn1sc2ccccc2c1=O,3.9 µg/mL

# System: Staphylococcus aureus
# Assay: Antibacterial activity against methicillin-resistant Staphylococcus aureus NRS51 measured after overnight incubation by broth double-dilution method
# Type: functional
# Conditions: not given
# Summary of the method: as §1
row,Compound,MIC
1,CC(C)CCn1c(=O)c2ccccc2[s+]1[O-] (stereo not given),> 125 µg/mL
2,CC(C)CCn1sc2ccccc2c1=O,7.8 µg/mL

# System: Staphylococcus aureus
# Assay: Antibacterial activity against methicillin-resistant Staphylococcus aureus S24 measured after overnight incubation by broth double-dilution method
# Type: functional
# Conditions: not given
# Summary of the method: as §1
row,Compound,MIC
1,CC(C)CCn1c(=O)c2ccccc2[s+]1[O-] (stereo not given),> 125 µg/mL
2,CC(C)CCn1sc2ccccc2c1=O,3.9 µg/mL

# System: Listeria monocytogenes
# Assay: Antibacterial activity against Listeria monocytogenes ATCC 19115 measured after overnight incubation by broth double-dilution method
# Type: functional
# Conditions: not given
# Summary of the method: as §2
row,Compound,MIC
1,CC(C)CCn1c(=O)c2ccccc2[s+]1[O-] (stereo not given),> 125 µg/mL
2,CC(C)CCn1sc2ccccc2c1=O,> 125 µg/mL

# System: Staphylococcus aureus
# Assay: Antibacterial activity against methicillin-resistant Staphylococcus aureus USA100 measured after overnight incubation by broth double-dilution method
# Type: functional
# Conditions: not given
# Summary of the method: as §1
row,Compound,MIC
1,CC(C)CCn1c(=O)c2ccccc2[s+]1[O-] (stereo not given),> 125 µg/mL
2,CC(C)CCn1sc2ccccc2c1=O,7.8 µg/mL

# System: Staphylococcus aureus
# Assay: Antibacterial activity against methicillin-sensitive Staphylococcus aureus ATCC 29213 measured after overnight incubation by broth double-dilution method
# Type: functional
# Conditions: not given
# Summary of the method: as §1
row,Compound,MIC
1,CC(C)CCn1c(=O)c2ccccc2[s+]1[O-] (stereo not given),> 125 µg/mL
2,CC(C)CCn1sc2ccccc2c1=O,3.9 µg/mL

# System: Staphylococcus aureus
# Assay: Antibacterial activity against methicillin-resistant Staphylococcus aureus 1 measured after overnight incubation by broth double-dilution method
# Type: functional
# Conditions: not given
# Summary of the method: as §1
row,Compound,MIC
1,CC(C)CCn1c(=O)c2ccccc2[s+]1[O-] (stereo not given),> 125 µg/mL
2,CC(C)CCn1sc2ccccc2c1=O,3.9 µg/mL

# System: Staphylococcus aureus
# Assay: Antibacterial activity against methicillin-resistant Staphylococcus aureus C14 measured after overnight incubation by broth double-dilution method
# Type: functional
# Conditions: not given
# Summary of the method: as §1
row,Compound,MIC
1,CC(C)CCn1c(=O)c2ccccc2[s+]1[O-] (stereo not given),> 125 µg/mL
2,CC(C)CCn1sc2ccccc2c1=O,3.9 µg/mL

# System: Staphylococcus aureus
# Assay: Antibacterial activity against methicillin-resistant Staphylococcus aureus ATCC 33591 measured after overnight incubation by broth double-dilution method
# Type: functional
# Conditions: not given
# Summary of the method: as §1
row,Compound,MIC
1,CC(C)CCn1c(=O)c2ccccc2[s+]1[O-] (stereo not given),> 125 µg/mL
2,CC(C)CCn1sc2ccccc2c1=O,> 125 µg/mL

# System: Staphylococcus aureus
# Assay: Antibacterial activity against methicillin-resistant Staphylococcus aureus G14 measured after overnight incubation by broth double-dilution method
# Type: functional
# Conditions: not given
# Summary of the method: as §1
row,Compound,MIC
1,CC(C)CCn1c(=O)c2ccccc2[s+]1[O-] (stereo not given),> 125 µg/mL
2,CC(C)CCn1sc2ccccc2c1=O,7.8 µg/mL

# System: Staphylococcus aureus
# Assay: Antibacterial activity against methicillin-resistant Staphylococcus aureus USA200 measured after overnight incubation by broth double-dilution method
# Type: functional
# Conditions: not given
# Summary of the method: as §1
row,Compound,MIC
1,CC(C)CCn1c(=O)c2ccccc2[s+]1[O-] (stereo not given),> 125 µg/mL
2,CC(C)CCn1sc2ccccc2c1=O,7.8 µg/mL

# System: Staphylococcus aureus
# Assay: Antibacterial activity against methicillin-resistant Staphylococcus aureus S14 measured after overnight incubation by broth double-dilution method
# Type: functional
# Conditions: not given
# Summary of the method: as §1
row,Compound,MIC
1,CC(C)CCn1c(=O)c2ccccc2[s+]1[O-] (stereo not given),> 125 µg/mL
2,CC(C)CCn1sc2ccccc2c1=O,1 µg/mL

# System: Staphylococcus aureus
# Assay: Antibacterial activity against methicillin-resistant Staphylococcus aureus 2 measured after overnight incubation by broth double-dilution method
# Type: functional
# Conditions: not given
# Summary of the method: as §1
row,Compound,MIC
1,CC(C)CCn1c(=O)c2ccccc2[s+]1[O-] (stereo not given),> 125 µg/mL
2,CC(C)CCn1sc2ccccc2c1=O,7.8 µg/mL

# System: Enterococcus faecium
# Assay: Antibacterial activity against Enterococcus faecium BM4105-RF measured after overnight incubation by broth double-dilution method
# Type: functional
# Conditions: not given
# Summary of the method: as §1
row,Compound,MIC
1,CC(C)CCn1c(=O)c2ccccc2[s+]1[O-] (stereo not given),> 125 µg/mL
2,CC(C)CCn1sc2ccccc2c1=O,7.8 µg/mL

# System: Staphylococcus aureus
# Assay: Antibacterial activity against methicillin-resistant Staphylococcus aureus NRS4 measured after overnight incubation by broth double-dilution method
# Type: functional
# Conditions: not given
# Summary of the method: as §1
row,Compound,MIC
1,CC(C)CCn1c(=O)c2ccccc2[s+]1[O-] (stereo not given),> 125 µg/mL
2,CC(C)CCn1sc2ccccc2c1=O,3.9 µg/mL

# System: Enterococcus faecalis
# Assay: Antibacterial activity against Enterococcus faecalis ATCC 49533 measured after overnight incubation by broth double-dilution method
# Type: functional
# Conditions: not given
# Summary of the method: as §2
row,Compound,MIC
1,CC(C)CCn1c(=O)c2ccccc2[s+]1[O-] (stereo not given),> 125 µg/mL
2,CC(C)CCn1sc2ccccc2c1=O,15.6 µg/mL
